Source: ChEMBL document CHEMBL4680131, “Fangchinoline derivatives induce cell cycle arrest and apoptosis in human leukemia cell lines via suppression of the PI3K/AKT and MAPK signaling pathway” (Eur J Med Chem, 2020)

Tests used:
Format in all cases: functional, cell-based
HEL = assay: Cytotoxicity against human HEL cells assessed as reduction in cell viability incubated for 48 hrs by MTT assay
Procedure, shortened: (§1)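 MTT viability after 48 h exposure. Cells (1×10^4/well) were allowed 24 h at 37 °C before dosing. Leukemia lines were grown in RPMI and breast lines in high-glucose DMEM, each with 5% FBS under 5% CO2. MTT was added for 4 h, formazan dissolved in DMSO, and absorbance read at 490 nm. Triplicate wells; values averaged over at least 3 independent experiments.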

K562 = assay: Cytotoxicity against human K562 cells assessed as reduction in cell viability incubated for 48 hrs by MTT assay; conditions: K562, 48 h; procedure, shortened: as §1
MDA-MB-231 = assay: Cytotoxicity against human MDA-MB-231 cells assessed as reduction in cell viability incubated for 48 hrs by MTT assay; conditions: MDA-MB-231, 48 h; procedure, shortened: as §1
MCF7 = assay: Cytotoxicity against human MCF-7 cells assessed as reduction in cell viability incubated for 48 hrs by MTT assay; conditions: MCF7, 48 h; procedure, shortened: as §1

Structure (SMILES)	IC50 (HEL)	IC50 (K562)	IC50 (MDA-MB-231)	IC50 (MCF7)
COc1ccc2cc1Oc1ccc(cc1)C[C@H]1c3cc(c(OC)cc3CCN1C)Oc1c(OC(=O)CCl)c(OC)cc3c1[C@H](C2)N(C)CC3	10.8 µM	12.3 µM	10 µM	30.1 µM
COc1ccc2cc1Oc1ccc(cc1)C[C@H]1c3cc(c(OC)cc3CCN1C)Oc1c(OC(=O)C(C)(C)C)c(OC)cc3c1[C@H](C2)N(C)CC3	3.73 µM	4.03 µM	8.56 µM	7.69 µM
COc1ccc2cc1Oc1ccc(cc1)C[C@H]1c3cc(c(OC)cc3CCN1C)Oc1c(OC(=O)C(Cl)(Cl)Cl)c(OC)cc3c1[C@H](C2)N(C)CC3	3.54 µM	3.3 µM	4.05 µM	7.14 µM
COc1ccc2cc1Oc1ccc(cc1)C[C@H]1c3cc(c(OC)cc3CCN1C)Oc1c(OC(=O)CBr)c(OC)cc3c1[C@H](C2)N(C)CC3	25.9 µM	14.3 µM	17.8 µM	22.1 µM
COc1ccc2cc1Oc1ccc(cc1)C[C@H]1c3cc(c(OC)cc3CCN1C)Oc1c(OC(=O)c3c(Cl)cc(Cl)cc3Cl)c(OC)cc3c1[C@H](C2)N(C)CC3	7.65 µM	7.6 µM	23 µM	18.2 µM
COc1ccc2cc1Oc1ccc(cc1)C[C@H]1c3cc(c(OC)cc3CCN1C)Oc1c(OC(=O)CCCl)c(OC)cc3c1[C@H](C2)N(C)CC3	4.84 µM	6.47 µM	9.47 µM	18.8 µM
COc1ccc2cc1Oc1ccc(cc1)C[C@H]1c3cc(c(OC)cc3CCN1C)Oc1c(OC(=O)c3ccccc3Cl)c(OC)cc3c1[C@H](C2)N(C)CC3	3.22 µM	3.58 µM	5.41 µM	6.26 µM
COc1ccc2cc1Oc1ccc(cc1)C[C@H]1c3cc(c(OC)cc3CCN1C)Oc1c(OC(=O)c3ccc(Cl)cc3Cl)c(OC)cc3c1[C@H](C2)N(C)CC3	10.2 µM	6.11 µM	28 µM	> 100 µM
C=CCCCCCCCCC(=O)Oc1c(OC)cc2c3c1Oc1cc4c(cc1OC)CCN(C)[C@H]4Cc1ccc(cc1)Oc1cc(ccc1OC)C[C@@H]3N(C)CC2	15.7 µM	10.4 µM	13 µM	8.57 µM
C=CC(=O)Oc1c(OC)cc2c3c1Oc1cc4c(cc1OC)CCN(C)[C@H]4Cc1ccc(cc1)Oc1cc(ccc1OC)C[C@@H]3N(C)CC2	4.27 µM	6.77 µM	5.03 µM	7.28 µM
COc1ccc2cc1Oc1ccc(cc1)C[C@H]1c3cc(c(OC)cc3CCN1C)Oc1c(OC(=O)C3CC3)c(OC)cc3c1[C@H](C2)N(C)CC3	21.3 µM	17.5 µM	13.5 µM	> 100 µM
COc1ccc2cc1Oc1ccc(cc1)C[C@H]1c3cc(c(OC)cc3CCN1C)Oc1c(OC(=O)CCCCl)c(OC)cc3c1[C@H](C2)N(C)CC3	7.86 µM	6.55 µM	8.68 µM	12.4 µM
CCCCCC(=O)Oc1c(OC)cc2c3c1Oc1cc4c(cc1OC)CCN(C)[C@H]4Cc1ccc(cc1)Oc1cc(ccc1OC)C[C@@H]3N(C)CC2	21 µM	13.3 µM	11.3 µM	12 µM
COc1ccc2cc1Oc1ccc(cc1)C[C@H]1c3cc(c(OC)cc3CCN1C)Oc1c(OC(=O)N3c4ccccc4Sc4ccccc43)c(OC)cc3c1[C@H](C2)N(C)CC3	17.6 µM	12.4 µM	10.1 µM	20.7 µM
COc1ccc2cc1Oc1ccc(cc1)C[C@H]1c3cc(c(OC)cc3CCN1C)Oc1c(OC(=O)c3cccc4ccccc34)c(OC)cc3c1[C@H](C2)N(C)CC3	3.46 µM	4.59 µM	16.5 µM	8.19 µM
CCN(CC)C(=O)Oc1c(OC)cc2c3c1Oc1cc4c(cc1OC)CCN(C)[C@H]4Cc1ccc(cc1)Oc1cc(ccc1OC)C[C@@H]3N(C)CC2	2.98 µM	3.74 µM	9.04 µM	23.7 µM
